Laboratory results published in publication PMC7203960 (ACS Omega, 2020).

What was measured:
[1] = Radical scavenging activity by DPPH method
In short: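 DPPH (1.6 mg in 50 mL DMSO), 1.5 mL, was mixed with 1.5 mL of test compound at 100 μg/mL. The mixture stood 45 min at ambient temperature in the dark, then absorbance was read at 517 nm. Blank DPPH solution served as control. Scavenging % was computed from control and sample absorbances, in triplicate.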

[2] = CellTiter-Glo luminescent cell viability assay, non-cancerous cell line MRC5; type: cell-based; conditions: human, MRC5 cells (non-cancerous cell line)
In short: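 Test compounds were made up as 100 mM DMSO stocks and diluted to 0.1 mM in sterile PBS. Cells were seeded at 1500 cells/well in 384-well plates and held 24 h before 72 h exposure. Viability was read by CellTiter-Glo luminescence on a microplate reader.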

AsPC1 = assay: CellTiter-Glo luminescent cell viability assay, AsPC1; type: cell-based; conditions: Homo sapiens, ASPC1, 72 h, read-out: IC50 AsPC1
In short: (§1)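 AsPC1 and SW1990 human pancreatic cancer cells were obtained from ATCC and grown in RPMI with FBS, penicillin 100 IU/mL and streptomycin 100 μg/mL at 37 °C in 5% CO2. Compounds were made up as 100 mM DMSO stocks and diluted to 0.1 mM in sterile PBS. Cells were seeded at 1500 cells/well, held 24 h, then treated 72 h. Viability was read by CellTiter-Glo luminescence, in triplicate.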

SW1990 = assay: CellTiter-Glo luminescent cell viability assay, SW1990; type: cell-based; conditions: Homo sapiens, SW1990, 72 h, read-out: IC50 SW1990
In short: as §1

Row | IC50 ([1]; read-out: IC50 (DPPH radical scavenging), DPPH method) [µM] | IC50 (AsPC1) [µM] | IC50 (SW1990) [µM] | Structure (SMILES) | % scavenging (DPPH) ([1]; 100 μg/mL, 45 min incubation, absorbance at 517 nm, triplicate) [%] | IC50 at 72 h [2] [µM]
1 | 170 | – | – | O=C1O[C@H]([C@@H](O)CO)C(O)=C1O [AA, ascorbic acid] | 88.75 ± 0.89 | –
2 | – | 39.3 ± 4.44 | 35.1 ± 1.78 | Nc1ccn([C@@H]2O[C@H](CO)[C@@H](O)C2(F)F)c(=O)n1 [gemcitabine] | – | 54.17 ± 0.2
